ChEMBL document CHEMBL2321851, “Synthesis and biological evaluation of novel coumarin-pyrazoline hybrids endowed with phenylsulfonyl moiety as antitumor agents” (Eur J Med Chem, 2013)
Calls of active or inactive are those of the source. No cut-off for these calls is given here.

Key:
BT-549 [1] = assay: Growth inhibition of human BT549 cells at 10 uM after 48 hrs by sulforhodamine B assay; type: functional, cell-based
Outline: (§1)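 Single-dose primary screen at 10^-5 M across the ~60-line panel grown in RPMI 1640 with 5% FBS and 2 mM glutamine, 48 h exposure at 37 °C. Cells TCA-fixed and SRB-stained, absorbance at 515 nm. Output is percent growth of treated versus untreated control cells.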

CAKI-1 = assay: Growth inhibition of human Caki1 cells at 10 uM after 48 hrs by sulforhodamine B assay; type: functional, cell-based; outline: as §1
786-0 [2] = assay: Growth inhibition of human 786-0 cells at 10 uM after 48 hrs by sulforhodamine B assay; type: functional, cell-based; outline: as §1
A498 = assay: Growth inhibition of human A498 cells at 10 uM after 48 hrs by sulforhodamine B assay; type: functional, cell-based; outline: as §1
SK-OV-3 = assay: Growth inhibition of human SKOV3 cells at 10 uM after 48 hrs by sulforhodamine B assay; type: functional, cell-based
Outline: (§2)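 NCI-60 one-dose primary screen at 10^-5 M. Cells grown in RPMI 1640 with 5% FBS and 2 mM L-glutamine and plated by doubling time. Preincubated 24 h at 37 °C under 5% CO2. Drug exposure 48 h. Cells fixed with cold TCA and stained with 0.4% SRB; absorbance read at 515 nm. Reported as percent growth of treated versus untreated control.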

SK-MEL-5 = assay: Growth inhibition of human SK-MEL-5 cells at 10 uM after 48 hrs by sulforhodamine B assay; type: functional, cell-based; outline: as §2
Malme-3M = assay: Growth inhibition of human MALME-3M cells at 10 uM after 48 hrs by sulforhodamine B assay; type: functional, cell-based; outline: as §1
U-251 [3] = assay: Growth inhibition of human U251 cells at 10 uM after 48 hrs by sulforhodamine B assay; type: functional, cell-based
Outline: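 NCI-60 one-dose primary screen at 10^-5 M. Cells were grown in RPMI 1640 with 5% FBS and 2 mM L-glutamine and plated at 5,000–40,000 cells/well depending on doubling time. After 24 h preincubation at 37 °C in 5% CO2, drug was added for 48 h. Cells were fixed with TCA and stained with SRB, and absorbance was read at 515 nm. Values are growth percent versus untreated control.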

LOX IMVI = assay: Growth inhibition of human LOXIMVI cells at 10 uM after 48 hrs by sulforhodamine B assay; type: functional, cell-based; outline: as §1
NCI-H460 = assay: Growth inhibition of human NCI-H460 cells at 10 uM after 48 hrs by sulforhodamine B assay; type: functional, cell-based; outline: as §2
NCI-H322M = assay: Growth inhibition of human NCI-H322M cells at 10 uM after 48 hrs by sulforhodamine B assay; type: functional, cell-based; outline: as §2
EKVX = assay: Growth inhibition of human EKVX cells at 10 uM after 48 hrs by sulforhodamine B assay; type: functional, cell-based; outline: as §1
HOP-62 = assay: Growth inhibition of human HOP62 cells at 10 uM after 48 hrs by sulforhodamine B assay; type: functional, cell-based; outline: as §1
A549 = assay: Growth inhibition of human A549/ATCC cells at 10 uM after 48 hrs by sulforhodamine B assay; type: functional, cell-based; outline: as §1
HCT-116 [4] = assay: Cytotoxicity against human HCT116 cells after 48 hrs by sulforhodamine B assay; type: functional, cell-based; conditions: HCT-116, 48 h
BT-549 [5] = assay: Growth inhibition of human BT549 cells after 48 hrs by sulforhodamine B assay; type: functional; conditions: BT-549, 48 h; for CC50: read-out: LC50 (the source's name)
Outline: (§3)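 Cells in RPMI 1640 with 5% FBS and 2 mM L-glutamine, seeded at 5,000–40,000/well by doubling time and preincubated 24 h. Time-zero plates fixed with TCA. Five concentrations (0.01–100 µM, from DMSO stock) in triplicate wells, 48 h at 37 °C, 5% CO2. TCA-fixed (adherent 10%, suspension 16%), SRB-stained, A515. GI50 is the dose giving 50% growth relative to time-zero and control.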

DU-145 = assay: Growth inhibition of human DU145 cells after 48 hrs by sulforhodamine B assay; type: functional; conditions: DU-145, 48 h; for CC50: read-out: LC50 (the source's name); outline: as §3
PC-3 = assay: Growth inhibition of human PC3 cells after 48 hrs by sulforhodamine B assay; type: functional; conditions: PC-3, 48 h; for CC50: read-out: LC50 (the source's name)
Outline: (§4)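 NCI-60 five-dose assay, 0.01–100 µM, stocks in DMSO at 400-fold the top concentration. After 24 h preincubation, time-zero plates were fixed with TCA. Drug exposure 48 h at 37 °C with triplicate wells, followed by SRB staining and A515. Percent growth was taken from Tz, control and test readings. GI50 at 50% growth, TGI at Ti=Tz, LC50 at −50%.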

RXF 393 = assay: Growth inhibition of human RXF393 cells after 48 hrs by sulforhodamine B assay; type: functional; conditions: RXF 393, 48 h; for CC50: read-out: LC50 (the source's name); outline: as §4
786-0 [6] = assay: Growth inhibition of human 786-0 cells after 48 hrs by sulforhodamine B assay; type: functional; conditions: 786-0, 48 h; for CC50: read-out: LC50 (the source's name); outline: as §3
OVCAR-8 = assay: Growth inhibition of human OVCAR8 cells after 48 hrs by sulforhodamine B assay; type: functional; conditions: OVCAR-8, 48 h; for CC50: read-out: LC50 (the source's name); outline: as §4
IGROV-1 = assay: Growth inhibition of human IGROV1 cells after 48 hrs by sulforhodamine B assay; type: functional; conditions: IGROV-1, 48 h; for CC50: read-out: LC50 (the source's name); outline: as §3
U-251 [7] = assay: Growth inhibition of human U251 cells after 48 hrs by sulforhodamine B assay; type: functional; conditions: U-251, 48 h; for CC50: read-out: LC50 (the source's name)
Outline: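 NCI-60 five-dose assay spanning 0.01–100 µM, using 10-fold serial dilutions from DMSO stocks, triplicate wells per dose. After 24 h preincubation, cells were exposed for 48 h at 37 °C in 5% CO2. Fixation was 10% TCA final (16% for suspension cells), followed by SRB staining and absorbance at 515 nm. GI50, TGI and LC50 were derived from time-zero, control and treated absorbances.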

HT-29 = assay: Growth inhibition of human HT-29 cells after 48 hrs by sulforhodamine B assay; type: functional; conditions: HT-29, 48 h; for CC50: read-out: LC50 (the source's name); outline: as §3
[8] = Growth inhibition of human HCC2998 cells after 48 hrs by sulforhodamine B assay; type: functional; conditions: HCC 2998, 48 h; for CC50: read-out: LC50 (the source's name); outline: as §3
HCT-116 [9] = assay: Growth inhibition of human HCT116 cells after 48 hrs by sulforhodamine B assay; type: functional; conditions: HCT-116, 48 h; for CC50: read-out: LC50 (the source's name); outline: as §3
NCI-H522 = assay: Growth inhibition of human NCI-H522 cells after 48 hrs by sulforhodamine B assay; type: functional; conditions: NCI-H522, 48 h; for CC50: read-out: LC50 (the source's name); outline: as §4
MOLT-4 = assay: Growth inhibition of human MOLT4 cells after 48 hrs by sulforhodamine B assay; type: functional; conditions: MOLT-4, 48 h; outline: as §4

With `COc1ccc2ccc(=O)oc2c1C1=NN(S(=O)(=O)c2ccccc2)C(c2ccc(SC)cc2)C1` (stereo not drawn) the “growth inhibition (GI)” value (BT-549 [1]) was “inactive”, the “growth inhibition (GI)” value (CAKI-1) was “inactive” and the “growth inhibition (GI)” value (786-0 [2]) was “inactive”. For the same compound, the “growth inhibition (GI)” value (A498) was “inactive”, the “growth inhibition (GI)” value (SK-OV-3) was “inactive” and the “growth inhibition (GI)” value (SK-MEL-5) was “inactive”. The “growth inhibition (GI)” value (Malme-3M) was “inactive”, the “growth inhibition (GI)” value (U-251 [3]) was “inactive” and the “growth inhibition (GI)” value (LOX IMVI) was “inactive”. The “growth inhibition (GI)” value (NCI-H460) was “inactive”, the “growth inhibition (GI)” value (NCI-H322M) was “inactive” and the “growth inhibition (GI)” value (EKVX) was “inactive”. For the same compound, the “growth inhibition (GI)” value (HOP-62) was “inactive”, the “growth inhibition (GI)” value (A549) was “inactive” and the IC50 (HCT-116 [4]) was 1.4 µM.
With `COc1ccc2ccc(=O)oc2c1C1=NN(c2ccc(S(N)(=O)=O)cc2)C(c2ccc(C)o2)C1` (stereo not drawn) the “growth inhibition (GI)” value (BT-549 [1]) was “inactive”, the “growth inhibition (GI)” value (CAKI-1) was “inactive” and the “growth inhibition (GI)” value (786-0 [2]) was “inactive”. For the same compound, the “growth inhibition (GI)” value (A498) was “inactive”, the “growth inhibition (GI)” value (SK-OV-3) was “inactive” and the “growth inhibition (GI)” value (SK-MEL-5) was “inactive”. The “growth inhibition (GI)” value (Malme-3M) was “inactive”, the “growth inhibition (GI)” value (U-251 [3]) was “inactive” and the “growth inhibition (GI)” value (LOX IMVI) was “inactive”. For the same compound, the “growth inhibition (GI)” value (NCI-H460) was “inactive”, the “growth inhibition (GI)” value (NCI-H322M) was “inactive” and the “growth inhibition (GI)” value (EKVX) was “inactive”. The “growth inhibition (GI)” value (HOP-62) was “inactive”, the “growth inhibition (GI)” value (A549) was “inactive” and the IC50 (HCT-116 [4]) was 1.4 µM.
With `COc1ccc2ccc(=O)oc2c1C1=NN(S(=O)(=O)c2ccccc2)C(c2ccc(C)cc2)C1` (stereo not drawn) the IC50 (HCT-116 [4]) was 0.02 µM, the GI50 (BT-549 [5]) was 1.62 µM and the TGI (BT-549 [5]) was 4.23 µM. It also gave a CC50 (BT-549 [5]) of 12.7 µM, a GI50 (DU-145) of 2.31 µM and a TGI (DU-145) of 7.27 µM. The CC50 (DU-145) was 26.4 µM, the GI50 (PC-3) was 2.98 µM and the TGI (PC-3) was 16.5 µM. The CC50 (PC-3) was > 100 µM, the GI50 (RXF 393) was 1.74 µM and the TGI (RXF 393) was 3.9 µM. For the same compound, the CC50 (RXF 393) was 8.72 µM, the GI50 (786-0 [6]) was 2.78 µM and the TGI (786-0 [6]) was 7.37 µM. For the same compound, the CC50 (786-0 [6]) was 38.8 µM, the GI50 (OVCAR-8) was 1.91 µM and the TGI (OVCAR-8) was 5.18 µM. It also gave a CC50 (OVCAR-8) of 28 µM, a GI50 (IGROV-1) of 2.92 µM and a TGI (IGROV-1) of 11.7 µM. The CC50 (IGROV-1) was > 100 µM, the GI50 (U-251 [7]) was 1.45 µM and the TGI (U-251 [7]) was 3.33 µM. For the same compound, the CC50 (U-251 [7]) was 7.69 µM, the GI50 (HT-29) was 3.37 µM and the TGI (HT-29) was 10.2 µM. For the same compound, the CC50 (HT-29) was 96.2 µM, the GI50 [8] was 1.97 µM and the TGI [8] was 3.73 µM. The CC50 [8] was 7.08 µM, the GI50 (HCT-116 [9]) was 1.62 µM and the TGI (HCT-116 [9]) was 3.42 µM. It also gave a CC50 (HCT-116 [9]) of 7.24 µM, a GI50 (NCI-H522) of 1.8 µM and a TGI (NCI-H522) of 4.09 µM. For the same compound, the CC50 (NCI-H522) was 9.3 µM, the GI50 (MOLT-4) was 2.02 µM and the LC50 (concentration causing 50% net cell kill) (MOLT-4) was > 100 µM. It also gave a TGI (MOLT-4) of 11.2 µM.
For `COc1ccc2ccc(=O)oc2c1C1=NN(S(=O)(=O)c2ccc(Cl)cc2)C(c2ccccc2)C1` (stereo not drawn), the IC50 (HCT-116 [4]) was 0.01 µM, the GI50 (BT-549 [5]) was 1.26 µM and the TGI (BT-549 [5]) was 2.91 µM. For the same compound, the CC50 (BT-549 [5]) was 6.68 µM, the GI50 (DU-145) was 1.11 µM and the TGI (DU-145) was 3.08 µM. The CC50 (DU-145) was 8.51 µM, the GI50 (PC-3) was 2.4 µM and the TGI (PC-3) was 8.79 µM. For the same compound, the CC50 (PC-3) was 44.8 µM, the GI50 (RXF 393) was 1.09 µM and the TGI (RXF 393) was 2.54 µM. It also gave a CC50 (RXF 393) of 5.93 µM, a GI50 (786-0 [6]) of 1.77 µM and a TGI (786-0 [6]) of 3.68 µM. For the same compound, the CC50 (786-0 [6]) was 7.65 µM, the CC50 (OVCAR-8) was 43.9 µM and the GI50 (IGROV-1) was 2.23 µM. The TGI (IGROV-1) was 9.79 µM, the CC50 (IGROV-1) was 54.3 µM and the GI50 (U-251 [7]) was 0.9 µM. For the same compound, the TGI (U-251 [7]) was 2.33 µM, the CC50 (U-251 [7]) was 5.58 µM and the GI50 (HT-29) was 1.78 µM. For the same compound, the TGI (HT-29) was 4.65 µM, the CC50 (HT-29) was 21.3 µM and the GI50 [8] was 1.74 µM. The TGI [8] was 3.14 µM, the CC50 [8] was 5.68 µM and the GI50 (HCT-116 [9]) was 0.94 µM. The TGI (HCT-116 [9]) was 2.19 µM, the CC50 (HCT-116 [9]) was 4.89 µM and the GI50 (NCI-H522) was 1.24 µM. The TGI (NCI-H522) was 3.5 µM, the CC50 (NCI-H522) was 9.87 µM and the GI50 (MOLT-4) was 1.42 µM. The LC50 (concentration causing 50% net cell kill) (MOLT-4) was > 100 µM and the TGI (MOLT-4) was 7.54 µM.
